Measured values taken from ChEMBL document CHEMBL3817776, “Discovery and Structure-Activity Relationships of the Neoseptins: A New Class of Toll-like Receptor-4 (TLR4) Agonists” (J Med Chem, 2016).
pEC50: −log10 of the molar value. Calls of active or inactive are those of the source. How the calls were made is not given here.

Biological target: T1, Toll-like receptor 4 (Mus musculus) (UniProt Q9QUK6)
T1 sequence (whole entry): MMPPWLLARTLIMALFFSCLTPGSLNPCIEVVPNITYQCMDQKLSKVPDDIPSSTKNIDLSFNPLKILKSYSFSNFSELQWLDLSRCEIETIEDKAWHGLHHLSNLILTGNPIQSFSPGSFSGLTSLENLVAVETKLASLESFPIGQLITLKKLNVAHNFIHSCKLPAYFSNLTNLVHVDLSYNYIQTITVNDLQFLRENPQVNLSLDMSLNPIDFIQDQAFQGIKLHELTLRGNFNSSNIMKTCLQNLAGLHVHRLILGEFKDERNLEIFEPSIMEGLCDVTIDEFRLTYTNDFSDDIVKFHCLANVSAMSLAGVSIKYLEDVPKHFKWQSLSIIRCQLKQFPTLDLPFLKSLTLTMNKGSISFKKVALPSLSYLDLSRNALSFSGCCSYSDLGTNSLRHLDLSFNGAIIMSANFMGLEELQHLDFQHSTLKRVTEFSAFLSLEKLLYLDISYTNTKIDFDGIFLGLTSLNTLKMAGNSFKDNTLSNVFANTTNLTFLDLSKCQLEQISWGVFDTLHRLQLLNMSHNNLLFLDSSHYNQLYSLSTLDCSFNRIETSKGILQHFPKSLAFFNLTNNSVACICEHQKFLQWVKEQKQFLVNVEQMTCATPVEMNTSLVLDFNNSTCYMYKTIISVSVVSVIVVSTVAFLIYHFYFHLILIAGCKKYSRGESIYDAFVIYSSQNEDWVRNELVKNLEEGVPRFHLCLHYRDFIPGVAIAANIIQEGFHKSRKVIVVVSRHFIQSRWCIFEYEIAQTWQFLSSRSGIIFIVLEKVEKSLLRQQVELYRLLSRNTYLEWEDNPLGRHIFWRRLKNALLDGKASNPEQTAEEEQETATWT
Experiment: Agonist activity at TLR4 in C57BL/6J mouse macrophages assessed as stimulation of TNFalpha release at 50 uM after 4 hrs by ELISA
Outline: (§1)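 Peritoneal macrophages from wild-type C57BL/6J mice, collected by PBS lavage and cultured in DMEM/10% FBS at 37 °C, 5% CO2. Seeded at 1 × 10^5 cells/well and treated 4 h with compound in DMSO (0.5% final) beside ultra-pure LPS and DMSO controls. Supernatant TNF-α measured by ELISA; mean of triplicates.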

Row | Structure (SMILES) | Activity
1 | CC(C)(C)OC(=O)[C@H](CCc1ccc(Cl)cc1)NC(=O)c1ccc(N)c(CCc2ccc(O)cc2)c1 | inactive
2 | CC(C)(C)OC(=O)[C@H](CCc1ccccc1)NCc1ccc(N)c(CCc2ccc(O)cc2)c1 | inactive
3 | CCCCCCCNC(=O)[C@H](CCc1ccccc1)NC(=O)c1ccc(N)c(CCc2ccc(O)cc2)c1 | inactive
4 | CC(=O)Nc1ccc(C(=O)N[C@@H](CCc2ccccc2)C(=O)OC(C)(C)C)cc1CCc1ccc(O)cc1 | inactive
5 | CC(C)(C)OC(=O)[C@@H](N)Cc1ccccc1 | inactive
6 | CC(C)(C)OC(=O)[C@H](CCc1ccccc1)NC(=O)c1ccc(N)c(C#Cc2ccc(O)cc2)c1 | inactive
7 | COc1ccc(CCc2cc(C(=O)N[C@@H](CCc3ccccc3)C(=O)OC(C)(C)C)ccc2N)cc1 | inactive
8 | CC(C)(C)OC(=O)[C@H](CCc1ccc(O)cc1)NC(=O)c1ccc(N)c(CCc2ccc(O)cc2)c1 | inactive
9 | N[C@@H](Cc1ccc2ccccc2c1)C(=O)Nc1ccc(C(=O)N[C@@H](CCc2ccccc2)C(=O)O)cc1OCCc1ccc(O)cc1 | Active
10 | CC(C)(C)OC(=O)[C@H](CCc1ccccc1)NC(=O)c1cc(N)cc(CCc2ccc(O)cc2)c1 | Active
11 | CC(C)(C)OC(=O)[C@H](CCc1ccccc1)NC(=O)c1ccc(N)c(CCc2ccccc2O)c1 | inactive
12 | CC(C)C[C@H](N)C(=O)OC(C)(C)C | Active
13 | CCCCCCCCCCNC(=O)[C@H](CCc1ccccc1)NC(=O)c1ccc(N)c(CCc2ccc(O)cc2)c1 | inactive
14 | CC(C)(C)OC(=O)[C@H](CCc1ccccc1)NC(=S)c1ccc(N)c(CCc2ccc(O)cc2)c1 | inactive
15 | CC(C)(C)OC(=O)[C@H](CCc1ccccc1)NC(=O)c1ccc(N)c(CCc2ccccc2)c1 | inactive
16 | CC(C)(C)OC(=O)[C@H](CCc1ccccc1)NC(=O)c1ccc(N)c(Sc2ccc(O)cc2)c1 | inactive
17 | CC(C)(C)OC(=O)[C@H](CCc1ccc(N)cc1)NC(=O)c1ccc(N)c(CCc2ccc(O)cc2)c1 | inactive
18 | Nc1ccc(C(=O)N[C@@H](CCc2ccccc2)C(=O)OC23CC4CC(CC(C4)C2)C3)cc1CCc1ccc(O)cc1 | inactive
19 | CSCC[C@H](N)C(=O)OC(C)(C)C | inactive
20 | CCCCCCCCCNC(=O)[C@H](CCc1ccccc1)NC(=O)c1ccc(N)c(CCc2ccc(O)cc2)c1 | inactive
21 | CC(C)(C)OC(=O)[C@H](CCC1CCCCC1)NC(=O)c1ccc(N)c(CCc2ccc(O)cc2)c1 | Active
22 | CN(C(=O)c1ccc(N)c(CCc2ccc(O)cc2)c1)[C@@H](CCc1ccccc1)C(=O)OC(C)(C)C | inactive
23 | CC(C)(C)OC(=O)[C@H](CCc1ccc(F)cc1)NC(=O)c1ccc(N)c(CCc2ccc(O)cc2)c1 | Active
24 | CC(C)[C@H](N)C(=O)OC(C)(C)C | Active
25 | CC(C)(C)OC(=O)[C@H](CCc1ccccc1)NC(=O)c1ccc(N)c(CCc2cccc(O)c2)c1 | Active
26 | Cc1ccc(CC[C@H](NC(=O)c2ccc(N)c(CCc3ccc(O)cc3)c2)C(=O)OC(C)(C)C)cc1 | Active
27 | CC[C@H](N)C(=O)OC(C)(C)C | Active
28 | CCCCCCCCNC(=O)[C@H](CCc1ccccc1)NC(=O)c1ccc(N)c(CCc2ccc(O)cc2)c1 | inactive

More lines, now with the values ahead:

Row | Activity | Structure (SMILES)
29 | inactive | CC(C)(C)OC(=O)[C@H](CCc1ccccc1)NC(=O)c1ccc([N+](=O)[O-])c(OCCc2ccc(O)cc2)c1
30 | inactive | CC(C)(C)NC(=O)[C@H](CCc1ccccc1)NC(=O)c1ccc(N)c(CCc2ccc(O)cc2)c1
31 | Active | CCC(C)(C)OC(=O)[C@H](CCc1ccccc1)NC(=O)c1ccc(N)c(CCc2ccc(O)cc2)c1
32 | inactive | CC(C)(C)OC(=O)[C@H](CCc1ccccc1)NC(=O)c1ccc(N)c(OCCCCc2ccc(O)cc2)c1
33 | Active | COc1ccc(C[C@H](N)C(=O)Nc2ccc(C(=O)N[C@@H](CCc3ccccc3)C(=O)O)cc2OCCc2ccc(O)cc2)cc1
34 | Active | CCCCCCNC(=O)[C@H](CCc1ccccc1)NC(=O)c1ccc(N)c(CCc2ccc(O)cc2)c1
35 | inactive | CC(C)(C)OC(=O)[C@H](CCc1ccccc1)NC(=O)c1ccc(N)c(Nc2ccc(O)cc2)c1
36 | Active | CC(C)(C)OC(=O)[C@H](CCc1ccccc1)NC(=O)c1ccc(N)c(OCCc2cccc(O)c2)c1
37 | Active | N[C@@H](Cc1ccccc1)C(=O)Nc1ccc(C(=O)N[C@@H](CCc2ccccc2)C(=O)O)cc1OCCc1ccc(O)cc1
38 | inactive | CC(C)(C)OC(=O)[C@H](CCc1ccccc1)NC(=O)c1ccc(N)c(-c2ccc(O)cc2)c1
39 | inactive | CC(C)(C)OC(=O)[C@H](CCc1ccccc1)NC(=O)c1ccc(N)c(OCCc2ccccc2)c1
40 | inactive | Nc1ccc(C(=O)N[C@@H](CCc2ccccc2)C(=O)O)cc1OCCc1ccc(O)cc1
41 | inactive | CC(C)(C)OC(=O)[C@H](CCc1ccccc1)NC(=O)c1cccc(CCc2ccc(O)cc2)c1
42 | inactive | CC(C)(C)OC(=O)[C@H](CCc1ccccc1)NC(=O)c1ccc(N)c(OCCCc2ccc(O)cc2)c1
43 | inactive | CN(C)c1ccc(C(=O)N[C@@H](CCc2ccccc2)C(=O)OC(C)(C)C)cc1CCc1ccc(O)cc1
44 | inactive | CNc1ccc(C(=O)N[C@@H](CCc2ccccc2)C(=O)OC(C)(C)C)cc1CCc1ccc(O)cc1
45 | inactive | CC(C)(C)OC(=O)[C@H](CCc1ccccc1)NC(=O)c1ccc(N)c(OCCc2ccc(O)c(Cl)c2)c1
46 | Active | CC(C)(C)OC(=O)[C@H](CCc1ccccc1)NC(=O)c1ccc(N)c(CCCc2ccc(O)cc2)c1
47 | inactive | C#CCC(C)(C)OC(=O)[C@H](CCc1ccccc1)NC(=O)c1ccc(N)c(CCc2ccc(O)cc2)c1
48 | inactive | Nc1ccc(C(=O)N[C@@H](CCc2ccccc2)C(=O)O)cc1CCc1ccc(O)cc1
49 | inactive | NC(=O)[C@H](CCc1ccccc1)NC(=O)c1ccc(N)c(CCc2ccc(O)cc2)c1
50 | inactive | CC(C)(C)OC(=O)[C@H](CCCc1ccccc1)NC(=O)c1ccc(N)c(CCc2ccc(O)cc2)c1
51 | inactive | CC(C)(C)OC(=O)[C@H](CCc1ccccc1)NC(=O)c1cccc(OCCc2ccc(O)cc2)c1
52 | inactive | CC(C)(C)OC(=O)[C@H](CCc1ccccc1)NC(=O)c1ccc(N)c(Cc2ccc(O)cc2)c1
53 | inactive | CC(C)(C)OC(=O)[C@H](CCc1ccccc1)NC(=O)c1cc(CCc2ccc(O)cc2)ccc1N
54 | inactive | CC(C)OC(=O)[C@H](CCc1ccccc1)NC(=O)c1ccc(N)c(CCc2ccc(O)cc2)c1
55 | Active | CC(C)(C)OC(=O)[C@H](CCc1ccccc1)NC(=O)c1ccc(N)c(COc2ccc(O)cc2)c1
56 | inactive | CC(C)(C)OC(=O)[C@H](CCc1ccccc1)NC(=O)c1ccc(N)c(OCCc2ccc(O)c(F)c2)c1
57 | inactive | CC(C)(C)COC(=O)[C@H](CCc1ccccc1)NC(=O)c1ccc(N)c(CCc2ccc(O)cc2)c1
58 | inactive | CC(C)(C)OC(=O)[C@H](CCCCc1ccccc1)NC(=O)c1ccc(N)c(CCc2ccc(O)cc2)c1

Biological target: T2, Toll-like receptor 4 (Mus musculus, UniProt Q9QUK6)
T2 sequence (Q9QUK6 whole entry): T1 sequence (whole entry)
Experiment: Agonist activity at TLR4 in C57BL/6J mouse macrophages assessed as stimulation of TNFalpha release after 4 hrs by ELISA
Outline: as §1

Row | pEC50 | Structure (SMILES)
59 | 4.53 | CC(C)(C)OC(=O)[C@H](CCC1CCCCC1)NC(=O)c1ccc(N)c(CCc2ccc(O)cc2)c1
60 | 4.67 | Cc1ccc(CC[C@H](NC(=O)c2ccc(N)c(CCc3ccc(O)cc3)c2)C(=O)OC(C)(C)C)cc1
